Test results from ChEMBL document CHEMBL4765270, “Piperidine propionamide as a scaffold for potent sigma-1 receptor antagonists and mu opioid receptor agonists for treating neuropathic pain” (Eur J Med Chem, 2020).
Activity calls are given as the source filed them. No cut-off for these calls is given here.

Tests used:
[1] = target: Sigma non-opioid intracellular receptor 1 (Cavia porcellus, UniProt Q60492); experiment: Displacement of [3H]-(+)-pnetazocin from sigma1 receptor in guinea pig brain membrane incubated for 150 mins by liquid scintillation counting method; type: cell membranes
Sequence of Sigma non-opioid intracellular receptor 1 (Q60492 whole entry): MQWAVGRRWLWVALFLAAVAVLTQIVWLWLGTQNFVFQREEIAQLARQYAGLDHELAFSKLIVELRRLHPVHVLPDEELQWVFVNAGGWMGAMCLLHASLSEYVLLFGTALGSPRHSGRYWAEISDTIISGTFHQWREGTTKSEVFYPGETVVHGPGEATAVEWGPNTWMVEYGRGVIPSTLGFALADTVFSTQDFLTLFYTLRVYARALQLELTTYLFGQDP

Mu-type opioid receptor = Mu-type opioid receptor (Cavia porcellus, UniProt P97266); experiment: Displacement of [3H]DAMGO from mu opioid receptor in guinea pig brain membrane incubated for 2.5 hrs by scintillation counting method; type: cell membranes
Sequence of Mu-type opioid receptor (P97266 whole entry): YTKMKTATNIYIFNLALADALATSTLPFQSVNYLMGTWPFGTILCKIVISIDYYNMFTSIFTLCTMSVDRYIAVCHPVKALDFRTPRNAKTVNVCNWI

Mus musculus [2] = experiment: Antiallodynic activity against formalin-induced nociceptive behavior in ICR mouse assessed as licking/biting time at 50 mg/kg, sc pre-treated for 30 mins followed by formalin-stimulation and measured up to 5 mins; type: functional; conditions: time min <=35
Summary of the method: (§1)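 Male/female unspecified ICR mice (n=10 per group) given test compound s.c. or vehicle 30% PEG 400 (4 mL/kg) 30 min before intraplantar injection of 100 µL 5% formalin (1.85% formaldehyde) into right hind paw; time spent licking/biting recorded 0-5 min (phase I) and 15-45 min (phase II); antinociception % = (LT vehicle − LT drug)/LT vehicle × 100; mean ± SEM.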

Mus musculus [3] = experiment: Antiallodynic activity against formalin-induced nociceptive behavior in ICR mouse assessed as licking/biting time at 50 mg/kg, sc pre-treated for 30 mins followed by formalin-stimulation and measured up to 15 to 30 mins; type: functional; conditions: time min <=45; summary of the method: as §1
Rattus norvegicus [4] = experiment: Antinociceptive activity in CCI-induced Sprague-Dawley rat model of neuropathic pain assessed as paw withdrawal latency at 50 mg/kg, sc after 15 days; type: functional, organism-based; conditions: time 15.0 day
[5] = Therapeutic index, ratio of LD50 for toxicity in ICR mouse to ED50 for antiallodynic activity against formalin-induced nociceptive behavior in ICR mouse; conditions: read-out: Ratio LD50/ED50
Summary of the method: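 TI = LD50/ED50: LD50 from s.c. acute toxicity in mice, ED50 from phase II of formalin test (s.c. dosing 30 min before formalin, 12.5–100 mg/kg).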

[6] = Toxicity in sc dosed ICR mouse assessed as mortality after 24 hrs; type: organism-based; conditions: in vivo
[7] = target: T1, 5-hydroxytryptamine receptor 1A (Homo sapiens) (UniProt P08908); experiment: Inhibition of 5HT1A receptor (unknown origin) at 1 uM relative to control
T1 sequence (whole entry): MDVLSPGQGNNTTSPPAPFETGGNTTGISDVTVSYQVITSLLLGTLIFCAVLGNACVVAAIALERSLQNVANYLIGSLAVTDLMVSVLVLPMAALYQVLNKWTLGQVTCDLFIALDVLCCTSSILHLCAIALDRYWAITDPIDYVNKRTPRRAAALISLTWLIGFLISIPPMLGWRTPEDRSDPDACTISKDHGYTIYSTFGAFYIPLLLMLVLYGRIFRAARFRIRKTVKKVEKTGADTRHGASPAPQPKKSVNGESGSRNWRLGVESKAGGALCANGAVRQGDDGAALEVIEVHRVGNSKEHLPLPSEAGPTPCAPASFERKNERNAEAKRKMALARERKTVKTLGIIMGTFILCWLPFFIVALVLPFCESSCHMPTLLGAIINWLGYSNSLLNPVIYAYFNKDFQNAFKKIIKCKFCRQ

[8] = target: Cannabinoid receptor 2 (Homo sapiens) (UniProt P34972); experiment: Inhibition of CB2 receptor (unknown origin) at 1 uM relative to control
Sequence of Cannabinoid receptor 2 (Homo sapiens) (P34972 whole entry): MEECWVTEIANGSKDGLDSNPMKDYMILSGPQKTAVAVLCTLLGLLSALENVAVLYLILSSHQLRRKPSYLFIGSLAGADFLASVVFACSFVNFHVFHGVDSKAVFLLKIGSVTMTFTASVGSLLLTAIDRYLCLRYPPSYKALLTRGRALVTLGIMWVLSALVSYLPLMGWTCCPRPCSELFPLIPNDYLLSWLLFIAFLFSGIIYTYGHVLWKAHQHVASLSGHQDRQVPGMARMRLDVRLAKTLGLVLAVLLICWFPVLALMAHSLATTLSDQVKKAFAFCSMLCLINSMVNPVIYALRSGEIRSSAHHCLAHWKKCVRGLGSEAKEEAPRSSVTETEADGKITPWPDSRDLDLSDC

[9] = target: Sodium-dependent serotonin transporter (Homo sapiens) (UniProt P31645); experiment: Inhibition of 5-HT transporter (unknown origin) at 1 uM relative to control
Sequence of Sodium-dependent serotonin transporter (Homo sapiens) (P31645 whole entry, looked up): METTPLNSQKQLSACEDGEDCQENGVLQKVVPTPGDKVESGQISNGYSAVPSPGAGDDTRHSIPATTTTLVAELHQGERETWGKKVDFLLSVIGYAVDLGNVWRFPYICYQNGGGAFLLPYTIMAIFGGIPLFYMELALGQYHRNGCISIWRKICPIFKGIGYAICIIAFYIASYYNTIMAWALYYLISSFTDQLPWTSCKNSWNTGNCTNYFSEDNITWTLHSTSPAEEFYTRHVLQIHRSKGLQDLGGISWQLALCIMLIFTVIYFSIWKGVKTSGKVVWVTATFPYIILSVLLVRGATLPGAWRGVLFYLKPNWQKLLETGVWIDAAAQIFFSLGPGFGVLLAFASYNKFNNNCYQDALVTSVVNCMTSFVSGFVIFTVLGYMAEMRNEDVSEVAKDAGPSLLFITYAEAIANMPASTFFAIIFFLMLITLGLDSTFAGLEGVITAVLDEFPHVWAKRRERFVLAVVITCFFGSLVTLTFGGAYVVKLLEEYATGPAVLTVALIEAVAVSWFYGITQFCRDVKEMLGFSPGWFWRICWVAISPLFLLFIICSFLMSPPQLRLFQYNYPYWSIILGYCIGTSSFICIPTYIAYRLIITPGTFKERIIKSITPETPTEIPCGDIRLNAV

Homo sapiens [10] = species on record: Homo sapiens; experiment: Inhibition of NMDA receptor (unknown origin) at 1 uM relative to control
[11] = target: Sodium-dependent noradrenaline transporter (Homo sapiens) (UniProt P23975); experiment: Inhibition of noradrenaline transporter (unknown origin) at 1 uM relative to control
Sequence of Sodium-dependent noradrenaline transporter (Homo sapiens) (P23975 whole entry): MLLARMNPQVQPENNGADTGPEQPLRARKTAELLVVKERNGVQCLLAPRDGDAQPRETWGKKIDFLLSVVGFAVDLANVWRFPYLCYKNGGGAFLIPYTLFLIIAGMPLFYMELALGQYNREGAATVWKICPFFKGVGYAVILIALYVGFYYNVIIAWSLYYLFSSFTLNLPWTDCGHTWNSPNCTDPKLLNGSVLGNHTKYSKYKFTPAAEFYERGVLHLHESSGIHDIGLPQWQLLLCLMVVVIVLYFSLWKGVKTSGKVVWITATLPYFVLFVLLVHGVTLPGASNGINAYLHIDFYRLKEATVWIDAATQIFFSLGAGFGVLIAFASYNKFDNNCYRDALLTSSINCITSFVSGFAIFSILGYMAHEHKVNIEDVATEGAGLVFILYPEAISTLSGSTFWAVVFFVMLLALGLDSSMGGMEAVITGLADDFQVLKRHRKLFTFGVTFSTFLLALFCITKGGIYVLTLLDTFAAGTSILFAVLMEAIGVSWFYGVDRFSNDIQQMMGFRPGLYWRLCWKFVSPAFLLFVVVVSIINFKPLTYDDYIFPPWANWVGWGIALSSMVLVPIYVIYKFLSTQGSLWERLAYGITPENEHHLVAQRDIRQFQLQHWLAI

Homo sapiens [12] = species on record: Homo sapiens; experiment: Inhibition of adrenergic alpha2 receptor (unknown origin) at 1 uM relative to control
Homo sapiens [13] = species on record: Homo sapiens; experiment: Inhibition of sigma 2 receptor (unknown origin) at 1 uM relative to control
Homo sapiens [14] = species on record: Homo sapiens; experiment: Inhibition of adrenergic alpha1 receptor (unknown origin) at 1 uM relative to control
[15] = target: Cannabinoid receptor 1 (Homo sapiens) (UniProt P21554); experiment: Inhibition of CB1 receptor (unknown origin) at 1 uM relative to control
Sequence of Cannabinoid receptor 1 (Homo sapiens) (P21554 whole entry): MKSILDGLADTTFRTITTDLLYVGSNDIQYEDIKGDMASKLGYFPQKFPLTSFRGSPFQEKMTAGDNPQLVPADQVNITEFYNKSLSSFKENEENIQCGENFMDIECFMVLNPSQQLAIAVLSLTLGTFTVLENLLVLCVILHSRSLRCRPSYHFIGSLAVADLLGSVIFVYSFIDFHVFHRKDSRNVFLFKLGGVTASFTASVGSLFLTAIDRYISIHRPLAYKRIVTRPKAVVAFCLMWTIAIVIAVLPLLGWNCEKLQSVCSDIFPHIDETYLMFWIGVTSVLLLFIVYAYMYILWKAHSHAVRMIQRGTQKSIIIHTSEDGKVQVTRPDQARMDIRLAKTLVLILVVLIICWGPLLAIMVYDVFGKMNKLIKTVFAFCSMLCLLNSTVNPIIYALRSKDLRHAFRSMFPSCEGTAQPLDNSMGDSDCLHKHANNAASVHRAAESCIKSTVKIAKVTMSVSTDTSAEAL

[16] = target: 5-hydroxytryptamine receptor 2A (Homo sapiens) (UniProt P28223); experiment: Inhibition of 5HT2A receptor (unknown origin) at 1 uM relative to control
Sequence of 5-hydroxytryptamine receptor 2A (Homo sapiens) (P28223 whole entry): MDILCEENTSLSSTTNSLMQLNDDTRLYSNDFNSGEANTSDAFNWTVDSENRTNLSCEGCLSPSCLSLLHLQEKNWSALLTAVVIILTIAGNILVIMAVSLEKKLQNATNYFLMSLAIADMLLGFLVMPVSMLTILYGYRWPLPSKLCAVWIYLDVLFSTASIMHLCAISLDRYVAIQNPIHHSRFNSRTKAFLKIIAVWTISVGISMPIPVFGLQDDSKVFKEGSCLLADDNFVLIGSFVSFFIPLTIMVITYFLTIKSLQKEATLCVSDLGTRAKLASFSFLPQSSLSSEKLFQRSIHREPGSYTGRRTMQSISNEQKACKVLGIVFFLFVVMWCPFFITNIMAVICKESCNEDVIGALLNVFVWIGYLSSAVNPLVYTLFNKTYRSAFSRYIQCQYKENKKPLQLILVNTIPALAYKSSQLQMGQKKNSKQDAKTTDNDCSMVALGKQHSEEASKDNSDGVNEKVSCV

[17] = target: Histamine H3 receptor (Homo sapiens) (UniProt Q9Y5N1); experiment: Inhibition of histamine H3 receptor (unknown origin) at 1 uM relative to control
Sequence of Histamine H3 receptor (Homo sapiens) (Q9Y5N1 whole entry): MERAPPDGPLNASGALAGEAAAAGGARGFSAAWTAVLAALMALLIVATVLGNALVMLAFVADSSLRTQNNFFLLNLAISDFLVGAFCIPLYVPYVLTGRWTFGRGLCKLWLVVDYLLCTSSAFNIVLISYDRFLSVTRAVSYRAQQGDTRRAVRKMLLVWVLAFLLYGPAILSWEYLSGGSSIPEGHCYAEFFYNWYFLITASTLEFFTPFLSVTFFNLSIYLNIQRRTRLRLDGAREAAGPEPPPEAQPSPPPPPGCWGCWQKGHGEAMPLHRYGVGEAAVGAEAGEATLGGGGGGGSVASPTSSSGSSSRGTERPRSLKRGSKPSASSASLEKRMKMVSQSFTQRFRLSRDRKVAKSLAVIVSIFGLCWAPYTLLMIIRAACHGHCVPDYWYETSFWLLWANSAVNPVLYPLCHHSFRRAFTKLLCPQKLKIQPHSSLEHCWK

Rattus norvegicus [18] = experiment: Antinociceptive activity in CCI-induced sc dosed Sprague-Dawley rat model of neuropathic pain assessed as paw withdrawal latency after 15 days; type: functional; conditions: 360 h, time 15 day
Mus musculus [19] = experiment: Antiallodynic activity against formalin-induced nociceptive behavior in ICR mouse assessed as licking/biting time at 100 mg/kg, sc pre-treated for 30 mins followed by formalin-stimulation and measured up to 15 to 30 mins; type: functional; conditions: time min <=45; summary of the method: as §1
Mus musculus [20] = experiment: Antiallodynic activity against formalin-induced nociceptive behavior in sc dosed ICR mouse assessed as licking/biting time pre-treated for 30 mins followed by formalin-stimulation and measured up to 15 to 30 mins; type: functional; conditions: dose 12.5-100 mg/kg, time min <=45; summary of the method: as §1
Mus musculus [21] = experiment: Antiallodynic activity against formalin-induced nociceptive behavior in ICR mouse assessed as licking/biting time at 12.5 mg/kg, sc pre-treated for 30 mins followed by formalin-stimulation and measured up to 15 to 30 mins; type: functional; conditions: time min <=45; summary of the method: as §1
Mus musculus [22] = experiment: Antiallodynic activity against formalin-induced nociceptive behavior in ICR mouse assessed as licking/biting time at 25 mg/kg, sc pre-treated for 30 mins followed by formalin-stimulation and measured up to 15 to 30 mins; type: functional; conditions: time min <=45; summary of the method: as §1

Question: For CCC(=O)N(CCN1CCC(Cc2ccccc2)CC1)c1ncccc1F, which Ki [1] is on record?
Answer: 0.506 µM

Question: For CCC(=O)N(CCN1CCC(Cc2ccccc2)CC1)c1cc(F)c(F)c(F)c1, which Ki [1] is on record?
Answer: 0.573 µM

Question: Which Ki [1] does the source give for CCC(=O)N(CCN1CCC(Cc2ccc(C)cc2)CC1)c1ccc(F)cc1 here?
Answer: 0.047 µM

Question: For CCC(=O)N(CCN1CCC(Cc2ccccc2)CC1)c1ccc(OC)cc1, which Ki [1] is on record?
Answer: 0.0015 µM

Question: With CCC(=O)N(CCN1CCC(Cc2ccccc2)CC1)c1cccc(C(F)(F)F)n1 as the compound, how does the Ki [1] read?
Answer: 0.835 µM

Question: Which Ki (Mu-type opioid receptor) does the source give for C[C@H]1[C@H]2Cc3ccc(O)cc3[C@@]1(C)CCN2CCc1ccccc1 here?
Answer: 0.055 µM

Question: Which results are given for Cc1cc(OCCN2CCOCC2)nn1-c1ccc2ccccc2c1?
Answer: Activity (Mus musculus [2]): Active; Time (Mus musculus [3]): 273 s; Activity (Rattus norvegicus [4]): Active; selectivity ratio [5]: 12; LD50 at 24 h [6]: 357 mg/kg

Question: Which Ki [1] does the source give for CCC(=O)N(CCCCN1CCC(Cc2ccccc2)CC1)c1ccc(OC)cc1 here?
Answer: 0.018 µM

Question: For CCC(=O)N(CCN1CCC(Cc2ccc(F)cc2)CC1)c1ccc(C)cc1, which Ki [1] is on record?
Answer: 0.0024 µM

Question: With CCC(=O)N(CCN1CCC(Cc2ccccc2)CC1)Cc1ccccc1 as the compound, how does the Ki [1] read?
Answer: 0.0187 µM

Question: What does the source list for CCC(=O)N(CCN1CCC(Cc2ccc(F)cc2)CC1)c1ccc(F)cc1?
Answer: Time (Mus musculus [2]): 36 s; Ki [1]: 0.0013 µM; Time (Mus musculus [3]): 110 s; inhibition [7]: 23%; inhibition [8]: 19.9%; inhibition [9]: 44.6%; inhibition (Homo sapiens [10]): 20.5%; inhibition [11]: 28.8%; inhibition (Homo sapiens [12]): 32.3%; inhibition (Homo sapiens [13]): 31.8%; inhibition (Homo sapiens [14]): 39.9%; LD50 at 24 h [6]: 416 mg/kg; inhibition [15]: 17.4%; inhibition [16]: 34.4%; inhibition [17]: 9.75%

Question: With CCC(=O)N(CCN1CCC(CCc2ccccc2)CC1)c1ccc(OC)cc1 as the compound, how does the Ki [1] read?
Answer: 0.372 µM

Question: With CCC(=O)N(CCN1CCC(CCCc2ccccc2)CC1)c1ccc(OC)cc1 as the compound, how does the Ki [1] read?
Answer: 0.893 µM

Question: With CCC(=O)N(CCN1CCC(c2ccccc2)CC1)c1ccc(OC)cc1 as the compound, how does the Ki [1] read?
Answer: 0.039 µM

Question: For CCC(=O)N(CCN1CCC(Cc2ccc(C)cc2)CC1)c1ccc(C)cc1, which Ki [1] is on record?
Answer: 0.029 µM

Question: With CCC(=O)N(CCN1CCC(Cc2ccccc2)CC1)c1ccccn1 as the compound, how does the Ki [1] read?
Answer: 0.402 µM

Question: Which Ki [1] does the source give for CCC(=O)N(CCN1CCC(Cc2ccc(C)cc2)CC1)c1ccc(OC)cc1 here?
Answer: 0.035 µM

Question: With CCC(=O)N(CCN1CCC(Cc2ccccc2)CC1)C(C)c1ccccc1 (configuration not stated) as the compound, how does the Ki [1] read?
Answer: 0.0174 µM

Question: For CCC(=O)N(CCN1CCC(Cc2ccccc2)CC1)c1ccc(C)cc1, which Ki [1] is on record?
Answer: 0.0016 µM

Question: For CCC(=O)N(CCc1ccccc1)CCN1CCC(Cc2ccccc2)CC1, which Ki [1] is on record?
Answer: 0.269 µM

Question: For CCC(=O)N(CCCCCN1CCC(Cc2ccccc2)CC1)c1ccc(OC)cc1, which Ki [1] is on record?
Answer: 0.042 µM

Question: For CCC(=O)N(CCN1CCC(Cc2ccc(F)cc2)CC1)c1ccc(OC)cc1, which Time (Mus musculus [2]) is on record?
Answer: 21 s

Question: And the ED50 (Rattus norvegicus [18])?
Answer: 44.1 mg/kg

Question: And the Ki [1]?
Answer: 0.00186 µM

Question: What about the Time (Mus musculus [3]) of the same compound?
Answer: 63 s

Question: What about the inhibition [7] of the same compound?
Answer: 45.2%

Question: And the inhibition [8]?
Answer: 32.6%

Question: What about the Time (Mus musculus [19]) of the same compound?
Answer: 41 s

Question: And the inhibition [9]?
Answer: 10.9%

Question: What about the inhibition (Homo sapiens [10]) of the same compound?
Answer: 14.3%

Question: What about the Activity (Mus musculus [20]) of the same compound?
Answer: Dose-dependent effect

Question: What about the ED50 (Mus musculus [20]) of the same compound?
Answer: 15.1 mg/kg

Question: And the inhibition [11]?
Answer: 18.5%

Question: And the inhibition (Homo sapiens [12])?
Answer: 45.9%

Question: And the Time (Mus musculus [21])?
Answer: 201 s

Question: And the inhibition (Homo sapiens [13])?
Answer: 29.1%

Question: And the inhibition (Homo sapiens [14])?
Answer: 24.7%

Question: And the LD50 at 24 h [6]?
Answer: 397 mg/kg

Question: And the inhibition [15]?
Answer: 20.8%

Question: And the Time (Mus musculus [22])?
Answer: 108 s

Question: And the inhibition [16]?
Answer: 43.6%

Question: What about the inhibition [17] of the same compound?
Answer: 34.6%

Question: For C[C@@H]1[C@@H]2Cc3ccc(O)cc3[C@]1(C)CCN2CCc1ccccc1, which Ki (Mu-type opioid receptor) is on record?
Answer: 0.0002 µM

Question: With CCC(=O)N(CCCN1CCC(Cc2ccccc2)CC1)c1ccc(OC)cc1 as the compound, how does the Ki [1] read?
Answer: 0.0022 µM
